Only some compounds are listed: those with a hit (about 2.3% of all), similar ones and a draw of the others.
TRPC6 inh: mouse TRPC6 channel inhibitors, primary screen, cell-based, HEK293, membrane potential dye; ACh-evoked depolarization; hits give low values; B-score at 10 µM; 310,000 compounds, 1.1% hits;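 active = B-score under library mean minus 3 SD, initial fluorescence not abnormally high, positive integrated signal ratio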;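 also: B-score derived from integrated fluorescence ratio over the kinetic read; more negative B-score means stronger inhibition of depolarization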
TRPC4 inh: inhibitors of mouse TRPC4 channel, primary screen, Fluo4 calcium, HEK293 TRPC4beta/mu-opioid cells. 300,000 compounds, 0.39% hits. B-score at 10 µM. Short transient receptor potential channel 4 (Mus musculus), Q9QUQ5. DAMGO-evoked Fluo4 calcium flux; hits give low values;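 active = B-score over 3 SD under the library average, no early fluorescence shift, positive overall ratio signal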
Target sequence (Q9QUQ5 whole entry, looked up): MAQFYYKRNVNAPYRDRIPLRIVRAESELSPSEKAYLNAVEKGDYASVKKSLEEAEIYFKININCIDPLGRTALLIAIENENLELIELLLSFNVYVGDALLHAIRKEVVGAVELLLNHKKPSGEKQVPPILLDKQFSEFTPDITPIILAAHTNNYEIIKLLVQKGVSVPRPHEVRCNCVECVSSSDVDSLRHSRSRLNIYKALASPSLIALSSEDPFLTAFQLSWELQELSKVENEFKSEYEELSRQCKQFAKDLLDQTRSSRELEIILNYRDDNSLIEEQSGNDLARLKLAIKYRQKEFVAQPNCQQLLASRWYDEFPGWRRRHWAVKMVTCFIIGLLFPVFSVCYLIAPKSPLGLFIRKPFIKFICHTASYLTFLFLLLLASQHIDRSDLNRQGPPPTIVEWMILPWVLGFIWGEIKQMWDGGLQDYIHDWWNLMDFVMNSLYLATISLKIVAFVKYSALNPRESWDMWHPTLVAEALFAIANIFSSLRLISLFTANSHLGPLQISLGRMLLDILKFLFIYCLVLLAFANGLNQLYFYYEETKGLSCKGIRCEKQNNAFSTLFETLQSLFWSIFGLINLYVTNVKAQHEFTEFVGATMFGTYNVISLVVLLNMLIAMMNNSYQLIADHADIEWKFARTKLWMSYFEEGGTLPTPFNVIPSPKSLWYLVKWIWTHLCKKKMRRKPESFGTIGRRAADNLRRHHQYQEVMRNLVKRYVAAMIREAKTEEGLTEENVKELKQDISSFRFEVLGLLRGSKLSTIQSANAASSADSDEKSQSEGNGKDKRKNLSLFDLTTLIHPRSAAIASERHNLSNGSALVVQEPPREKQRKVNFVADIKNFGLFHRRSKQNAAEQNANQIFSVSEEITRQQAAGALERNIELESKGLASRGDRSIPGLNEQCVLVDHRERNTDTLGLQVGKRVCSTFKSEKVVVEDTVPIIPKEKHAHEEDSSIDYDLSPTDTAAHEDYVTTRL
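test system = HEK293 cells with stable TRPC4beta plus mu-opioid receptor expression | detection = Fluo4 Ca2+ flux fluorescence | read-out = integrated fluorescence ratio relative to baseline, converted to per-well B score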
TRPC4 potent: positive allosteric modulators of TRPC4, primary screen, cell-based, mouse TRPC4beta, HEK293 mu-opioid, Fluo-4 calcium | DAMGO EC20, Fluo-4 Ca2+ flux; hits give high values | B-score at 10 µM | 310,000 compounds, 0.42% hits;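 active = B-score of calcium response area above 5 SD of library B-scores, with initial fluorescence ratio within 5 SD of library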
TRPC4 act: activators of mouse TRPC4 channel, primary screen, Fluo4 calcium, HEK293 TRPC4beta/mu-opioid cells; Short transient receptor potential channel 4 (Mus musculus), Q9QUQ5; Fluo4 calcium fluorescence; hits give high values; B-score at 10 µM; 310,000 compounds, 0.49% hits; AID 2237, 2010;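 active = B-score above 5 SD of library B-scores, and initial fluorescence ratio not above library mean plus 5 SD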;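 also: positive B-score marks a calcium rise read as TRPC4 activation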
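Material: HEK293 stable line with TRPC4beta plus mu-opioid receptor; technique: Fluo4 calcium-sensitive dye fluorescence, kinetic, 1 Hz baseline; timing: Fluo4 dye loading 45 min at room temperature, 110 s recording; controls: assay buffer as low control, maximal DAMGO as high control; read-out: integrated baseline-normalised fluorescence ratio, converted to per-well B score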
TRPC6 act: mouse TRPC6 channel activators, primary screen, cell-based, HEK293, membrane potential dye; Short transient receptor potential channel 6 (Mus musculus), Q61143; HEK293-TRPC6 membrane potential dye fluorescence; hits give high values; B-score at 10 µM; 310,000 compounds, 0.13% hits;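 active = B-score of the integrated fluorescence ratio above library mean plus 3 SD, and starting fluorescence ratio within library mean plus 5 SD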;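 also: higher score means more depolarization so channel activation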
TRPC4 sel inh 2: mouse TRPC4 off-target activity of TRPC6 inhibitors, second screen; shares compounds with TRPC6 inh; HEK293 TRPC4/MOR, membrane potential dye fluorescence; channel activated by saturating DAMGO dose; inhibition, % at 10 µM; 920 compounds, 42% hits; AID 2776;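 active = compounds whose fluorescence signal differed from control wells by over 3 SD, either direction, in both duplicate plates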
TRPC4 spec: mouse TRPC4 modulation by TRPC6 hits, confirmation, selectivity assay for TRPC6 inhibitor project, cell-based, HEK293 TRPC4/mu-opioid, membrane potential dye. shares compounds with TRPC6 inh. membrane potential fluorescence. activity change, negative = inhibition, % at 10 µM. 920 compounds, 61% hits. AID 2777, 2010;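 active = rise or fall in signal beyond 3 SD of buffer-only wells in both replicate plates, either sign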;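 also: integrated kinetic ratio of fluorescence range over baseline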
HEK293 MPD ctr 2-1: nonspecific membrane potential effects, parental HEK293, confirmation, counter-screen for TRPC6 inhibitor project, cell-based, second counter screen; shares compounds with TRPC6 inh; parental HEK293 membrane potential dye fluorescence; maximal acetylcholine challenge after compound addition; signal change vs control, % at 10 µM; 920 compounds, 31% hits;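 active = membrane potential signal moving either way by over 3 SD of the maximum-effect control, in both duplicate plates, meaning non-specific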
HEK293 MPD ctr-1: membrane potential modulation in parental HEK293, confirmation, counter-screen for TRPC6 inhibitor project, cell-based; membrane potential signal change, % at 10 µM; parental HEK293 membrane potential dye fluorescence; shares compounds with TRPC6 inh; 920 compounds, 60% hits;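 active = membrane potential signal shifting up or down by more than 3 SD of buffer-only wells, on both duplicate plates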
HEK293 MPD ctr-2: parental HEK293 membrane potential modulation, confirmation, counter-screen for TRPC6 modulator project, cell-based; shares compounds with TRPC6 inh; membrane potential dye fluorescence; membrane potential signal change, % at 10 µM; 2,400 compounds, 51% hits; AID 488924, 2010;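 active = membrane potential signal moves up or down beyond 5 SD from buffer-only wells, on both duplicate plates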
HEK293 MPD ctr 2-2: parental HEK293 nonspecific activity of TRPC6 modulators, second screen | inhibition, % at 10 µM | AID 488926 | membrane potential dye fluorescence; after compound, maximal acetylcholine stimulation | 2,400 compounds, 14% hits | shares compounds with TRPC6 inh;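 active = membrane potential signal drops by more than 5 SD from the mean control signal, in both duplicate plates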
TRPC4 ctr mod: TRPC4 modulation by TRPC6 hit compounds, confirmation, selectivity assay for TRPC6 modulator project, cell-based, HEK293 TRPC4/mu-opioid, membrane potential dye, mouse; shares compounds with TRPC6 inh; membrane potential fluorescence; percent change from control (negative = decrease, positive = increase), % at 10 µM; 2,400 compounds, 69% hits;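 active = membrane potential signal moved up or down beyond 5 SD of buffer control wells, in both duplicate plates, actives on both sides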
TRPC4 ctr inh 2: mouse TRPC4 off-target activity of TRPC6 modulators, second screen; shares compounds with TRPC6 inh; HEK293 TRPC4/mu-opioid, membrane potential dye fluorescence; stimulated with maximal-effect DAMGO; inhibition, % at 10 µM; 2,400 compounds, 55% hits;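 active = drop in membrane potential signal beyond 5 SD of the control wells in both duplicate plates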;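 also: TRPC4 counter screen for TRPC6 hits run under conditions tuned for TRPC6 not TRPC4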
TRPC6 inh conf: mouse TRPC6 channel inhibitors, confirmation, HEK293 cells, membrane potential dye, duplicate; shares compounds with TRPC6 inh; ACh-evoked depolarization; inhibition, % at 10 µM; 3,300 compounds, 43% hits;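 active = fluorescence ratio falls more than 5 SD below the full-stimulation control mean, in both duplicate runs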;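 also: integrated fluorescence ratio of peak minus minimum over baseline after agonist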
TRPC6 act confirm: mouse TRPC6 channel activators, confirmation, HEK293 cells, membrane potential dye, duplicate | 2,800 compounds, 11% hits | HEK293-TRPC6 membrane potential dye fluorescence, FDSS | activation, % at 10 µM | shares compounds with TRPC6 inh;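 active = ratio signal rise beyond 5 SD above unstimulated control wells' mean, seen in both duplicate runs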
Numbers stand for hits; n = inactive; x = not tested or not shown; + = active, no number.

SMILES	TRPC6 inh	TRPC4 inh	TRPC4 potent	TRPC4 act	TRPC6 act	TRPC4 sel inh 2	TRPC4 spec	HEK293 MPD ctr 2-1	HEK293 MPD ctr-1	HEK293 MPD ctr-2	HEK293 MPD ctr 2-2	TRPC4 ctr mod	TRPC4 ctr inh 2	TRPC6 inh conf	TRPC6 act confirm
Cc1occc1C(=O)/C(C#N)=C/c1ccc(O)c(Br)c1	n	n	n	46	73	x	x	x	x	+	107%	236%	n	x	508%
CCOC(=O)c1[nH]ncc1CN1CCCC(C(=O)c2ccc(SC)cc2)C1 (configuration not stated)	-5.7	n	n	n	n	x	x	x	x	n	n	11%	30%	n	x
Cc1noc(NS(=O)(=O)c2ccc(NC(=O)COc3ccc(Cl)cc3Cl)cc2)c1C	-5.8	n	n	n	n	x	x	x	x	n	n	n	n	n	n
Cc1noc(C)c1S(=O)(=O)N1CCCC1C(=O)O (configuration not stated)	n	n	n	n	n	x	x	x	x	x	x	x	x	x	x
CN(/C(=N/S(=O)(=O)c1ccccc1)c1ccccc1)S(=O)(=O)c1ccccc1	-6.5	n	n	n	n	x	x	x	x	n	n	10%	n	n	n
CN1CCN(C(c2ccc(F)cc2)c2nnnn2Cc2cccs2)CC1 (configuration not stated)	n	n	n	n	n	x	x	x	x	x	x	x	x	x	x
CCOC(=O)N1CCC(N2Cc3cccc(C(=O)NCc4ccc(OC)cc4)c3C2=O)CC1	-7.73	n	n	n	n	n	n	n	n	x	x	x	x	n	n
COc1ccc(CN(CCC(c2ccccc2)C2CCOC(C)(C)C2)C(C)=O)cc1 (configuration not stated)	n	n	n	n	n	x	x	x	x	x	x	x	x	x	x
CN1CCN(c2ccccc2NC(=O)c2ccc(Br)o2)CC1	-9.64	n	n	n	n	28.5%	n	n	n	x	x	x	x	86.7%	n
CCCN(CCC)CCCNc1ccc2nnc(-c3ccc(F)cc3)n2n1	-5.14	n	n	94	n	x	x	x	x	-190.0%	n	-17.0%	35.5%	n	n

Screening results from PubChem.
